What is called residual activity is what remains of the control signal, in per cent. By Ki is commonly meant the dissociation constant of the complex between target and ligand, obtained from inhibition or displacement. A low value points to higher affinity.

The results in this text go back to ChEMBL document CHEMBL1157434, “2-Aminopropane-1,2,3-tricarboxylic acid: Synthesis and co-crystallization with the class A beta-lactamase BS3 of Bacillus licheniformis” (Bioorg Med Chem Lett, 2008).

In assay [1] the target is T1, Imipenem-hydrolyzing beta-lactamase (Enterobacter cloacae) (UniProt P52663).
T1 sequence (whole entry): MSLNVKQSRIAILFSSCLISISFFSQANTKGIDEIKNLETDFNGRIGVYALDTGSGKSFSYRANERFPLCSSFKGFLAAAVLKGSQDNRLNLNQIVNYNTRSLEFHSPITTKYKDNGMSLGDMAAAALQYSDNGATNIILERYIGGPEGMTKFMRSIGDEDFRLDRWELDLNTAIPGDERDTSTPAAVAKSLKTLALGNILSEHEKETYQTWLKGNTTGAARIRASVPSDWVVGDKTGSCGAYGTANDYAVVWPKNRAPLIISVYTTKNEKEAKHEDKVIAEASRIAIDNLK
The assay is described as follows: Inhibition of Enterobacter cloacae beta-lactamase NMCA in 50 mM phosphate buffer at pH 7.2 at 100 uM; values are per cent of control.

In assay [2] the target is Beta-lactamase OXA-10 (Pseudomonas aeruginosa) (UniProt P14489). The experiment in a line: Inhibition of Pseudomonas aeruginosa beta-lactamase Oxa-10 in 50 mM phosphate buffer at pH 7.2 at 100 uM; values are per cent of control.
The test system of another assay is Bacillus licheniformis. The assay is described as follows: Inhibition of Bacillus licheniformis beta-lactamase BS3 in 50 mM phosphate buffer at pH 7.2 at 100 uM; values are per cent of control.
Another assay concerns Enterobacter cloacae. The assay is described as follows: Inhibition of Enterobacter cloacae beta-lactamase P99 in 50 mM phosphate buffer at pH 7.2 at 100 uM; values are per cent of control.
A short description of assay [3]: Inhibition of beta-lactamase TEM1 in 25 mM acetate buffer at pH 5. In a few lines: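 Hydrolysis rates were measured without and with inhibitor at varying concentrations. Ki was derived from a plot of V0/Vi against inhibitor concentration. Performed three times.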
A short description of assay [4]: Inhibition of beta-lactamase TEM1 in 50 mM phosphate buffer at pH 7.2 at 2 mM.
Assay [5] can be described thus: Inhibition of Bacillus licheniformis beta-lactamase BS3 in 25 mM acetate buffer at pH 5. A digest of the protocol: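 Purified BS3 (1–100 nM) mixed with inhibitor and the chromogenic substrate nitrocefin. Ki obtained from a plot of V0/Vi (uninhibited over inhibited hydrolysis rate) against inhibitor concentration. Three independent runs.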
Assay [6] deals with beta-lactamase BcII (Bacillus cereus). The experiment in a line: Inhibition of Bacillus cereus beta-lactamase Bc2 in 50 mM phosphate buffer at pH 7.2 at 100 uM; values are per cent of control.
The nature of assay [7]: Inhibition of beta-lactamase TEM1 in 50 mM phosphate buffer at pH 7.2 at 0.2 mM.

Sequence of Beta-lactamase OXA-10 (Pseudomonas aeruginosa) (P14489 whole entry): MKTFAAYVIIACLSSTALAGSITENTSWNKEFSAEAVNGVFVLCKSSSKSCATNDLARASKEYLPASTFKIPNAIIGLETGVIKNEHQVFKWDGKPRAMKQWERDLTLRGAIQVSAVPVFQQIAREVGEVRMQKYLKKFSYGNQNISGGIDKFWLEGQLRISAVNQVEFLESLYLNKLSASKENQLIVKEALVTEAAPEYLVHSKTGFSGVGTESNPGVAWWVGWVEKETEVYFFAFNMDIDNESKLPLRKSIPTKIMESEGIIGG

Regarding `NC(CC(=O)O)(CC(=O)O)C(=O)O`, the residual activity was found to be 94% in assay [1]; 100% in assay [2]; 88% in the assay on Bacillus licheniformis; 81% in the assay with Enterobacter cloacae; 95% in assay [4]. Further, the Ki in [3] worked out at 150 µM.
Regarding `O=C(O)CC(O)(CC(=O)O)C(=O)O` [CITRIC ACID], the inhibition constant (Ki) was determined as 490 µM in assay [5] and 730 µM in assay [3].
For `O=C(O)CC(C(=O)O)C(O)C(=O)O` (stereo unspecified) [ISOCITRATE] the same measures were 2200 µM and 1500 µM.
As to `CCOC(=O)CC(N)(CC(=O)OCC)C(=O)OCC`, the residual activity in assay [1] was 60%; in [6], 92%; in assay [2], 98%; in the assay with Bacillus licheniformis it was 82%; in [7], 71%; with Enterobacter cloacae it was 87%.
